Test [1] deals with MCF7. Kind of test: Cytotoxicity against vinblastine-sensitive human MCF7 cells after 72 hrs by SRB assay. The format is functional, cell-based. The settings on record: MCF7, 72 h. Put shortly:
(§1)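 Log-phase cells in RPMI 1640 + 10% FBS, 37 °C, 5% CO2, exposed in triplicate to 0.2−25 μg/mL test sample for 72 h. Growth read by sulforhodamine B. IC50 = concentration giving 50% inhibition of control growth, taken from a semilog plot of concentration against % growth inhibition. Vinblastine served as positive control. Resistant line MCF-7/Vin was kept with or without 0.192 μg/mL vinblastine.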
In general terms: In SRB staining, fixed cells bind dye roughly in proportion to their protein.

Test [2] has as its system MCF7. Kind of test: Cytotoxicity against drug-sensitive human MCF7 cells after 72 hrs by SRB assay. Type of test: functional, cell-based. The note with it: MCF7, 72 h. Put shortly:
as §1

For test [3], the system named is MCF7. Kind of test: Cytotoxicity against vinblastine-reasistant human MCF7 cells after 72 hrs by SRB assay. Type of test: functional, cell-based. The settings on record: MCF7, 72 h. An outline of the steps: as §1
For test [4], the system named is MDR. Kind of test: Inhibition of MDR in vinblastine-resistant human MCF7 cells assessed as decrease in vinblastine IC50 at 25 ug/mL after 72 hrs by SRB assay. Type of test: cell-based. An outline of the steps: (§2)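 Vinblastine (0.00064−10 μg/mL) was given with or without glycolipid at 25 or 5 μg/mL for 72 h at 37 °C, 5% CO2, then read by SRB assay. Vinblastine IC50 came from a semilog plot. Reversal fold = IC50 of vinblastine alone / IC50 with glycolipid. Reserpine 5 μg/mL served as positive control. Values are mean ± SD of three independent experiments.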

Test [5] has as its system MDR. Kind of test: Inhibition of MDR in vinblastine-sensitive human MCF7 cells assessed as decrease in vinblastine IC50 at 25 ug/mL after 72 hrs by SRB assay. The format is cell-based. Put shortly:
as §2

For test [6], the system named is MDR. Kind of test: Inhibition of MDR in drug-sensitive human MCF7 cells assessed as decrease in vinblastine IC50 at 25 ug/mL after 72 hrs by SRB assay. Type of test: cell-based. An outline of the steps: as §2
The test system of test [7] is MDR. Kind of test: Inhibition of MDR in vinblastine-resistant human MCF7 cells assessed as decrease in vinblastine IC50 at 5 ug/mL after 72 hrs by SRB assay. The format is cell-based. Put shortly:
as §2

Test [8] relates to MDR. Put plainly: Inhibition of MDR in vinblastine-sensitive human MCF7 cells assessed as decrease in vinblastine IC50 at 5 ug/mL after 72 hrs by SRB assay. The format is cell-based. Put shortly: as §2
The subject of test [9] is MDR. Put plainly: Inhibition of MDR in drug-sensitive human MCF7 cells assessed as decrease in vinblastine IC50 at 5 ug/mL after 72 hrs by SRB assay. The format is cell-based. Put shortly: as §2

Converted amounts (≈) assume the structure as drawn.

`C/C=C(\C)C(=O)O[C@H]1[C@H](O[C@H]2[C@@H]3O[C@H]4[C@H](O[C@@H](CCCCC)CCCCCCCCCC(=O)O[C@H]2[C@H](O)[C@@H](CO[C@@H]2O[C@H](C)[C@@H](O)[C@H](OC(=O)/C(C)=C/C)[C@H]2O[C@@H]2O[C@@H](C)[C@H](O)[C@@H](O)[C@H]2O)O3)O[C@H](C)[C@@H](O)[C@@H]4O)O[C@@H](C)[C@H](O)[C@H]1O` [ALBINOSIDE III]: the half-inhibitory concentration (IC50) in the test on MCF7 [1], in the test with MCF7 [2] and in the test on MCF7 [3] was more than 20 µg/mL each time. The fold change (FC) in the test with MDR [4] was more than 2140; in the test with MDR [5], more than 1690; in the test with MDR [6] it was more than 73.4.

As to `COC(=O)[C@H]1[C@H]2C[C@@H]3c4[nH]c5cc(OC)ccc5c4CCN3C[C@H]2C[C@@H](OC(=O)c2cc(OC)c(OC)c(OC)c2)[C@@H]1OC`, the fold change (FC) was 4.4 in the test with MDR [7], 29.2 with MDR [8] and 15.7 in the test on MDR [9].

As for `CC[C@]1(O)C[C@@H]2CN(CCc3c([nH]c4ccccc34)[C@@](C(=O)OC)(c3cc4c(cc3OC)N(C)[C@H]3[C@@](O)(C(=O)OC)[C@H](OC(C)=O)[C@]5(CC)C=CCN6CC[C@]43[C@@H]65)C2)C1` [VINBLASTINE], the results for the half-inhibitory concentration (IC50) with MCF7 [2] and in the test on MCF7 [3] were 0.047 µg/mL (≈ 0.058 µM) and 1.37 µg/mL (≈ 1.69 µM), respectively.

Consider `CCC[C@H]1CCCCCCCCCC(=O)O[C@H]2[C@H](O[C@H]3[C@H](OC[C@H]4O[C@@H](O[C@H]5[C@H](O1)O[C@H](C)[C@@H](O)[C@@H]5O)[C@H](O[C@@H]1O[C@@H](C)[C@H](OC(C)=O)[C@@H](O)[C@H]1O)[C@@H](O)[C@@H]4O)O[C@H](C)[C@@H](O)[C@@H]3O)O[C@@H](C)[C@H](OC(=O)[C@H](C)[C@@H](C)O)[C@H]2O` [ALBINOSIDE I], for which the IC50 in the test on MCF7 [1], with MCF7 [2] and in the test on MCF7 [3] was more than 20 µg/mL each time. Moreover, the fold change (FC) stood at 3.1 in the test on MDR [4], 4.2 in the test with MDR [5] and 2.1 in the test with MDR [6].

On to `C/C=C(\C)C(=O)O[C@H]1[C@@H]2O[C@H]3[C@H](O[C@@H](CCC)CCCCCCCCCC(=O)O[C@@H]4[C@@H](O)[C@H](C)O[C@@H](O[C@@H]5[C@@H](O[C@@H]6O[C@@H](C)[C@H](O)[C@@H](O)[C@H]6O)[C@H](O[C@H]([C@H]1O)[C@H](C)O2)O[C@H](C)[C@H]5OC(=O)/C(C)=C/C)[C@@H]4O)O[C@H](C)[C@@H](O)[C@@H]3O` [ALBINOSIDE II], for which the half-maximal inhibitory concentration (IC50) in the test with MCF7 [1], in the test on MCF7 [2] and in the test on MCF7 [3] was more than 20 µg/mL throughout. Moreover, the fold change (FC) with MDR [4] turned out to be 2.6; in the test on MDR [5], 1.3; with MDR [6], 1.9.

For the origin of these results see ChEMBL document CHEMBL2146413, “Mammalian multidrug resistance lipopentasaccharide inhibitors from Ipomoea alba seeds” (J Nat Prod, 2012).
